Results published in ChEMBL document CHEMBL2203112, “Synthesis, evaluation of anti-HIV-1 and anti-HCV activity of novel 2',3'-dideoxy-2',2'-difluoro-4'-azanucleosides” (Bioorg Med Chem, 2012).
The source made the active and inactive calls. No cut-off for these calls is given here.

Key:
Vero = experiment: Cytotoxicity against african green monkey Vero cells; format: cell-based; settings: Chlorocebus sabaeus
How it was run: (§1)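 Cytotoxicity measured in lymphocytic CEM cells and in Vero (African green monkey kidney) cells; expressed as IC50 (μM).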

CCRF-CEM = experiment: Cytotoxicity against human CEM cells; format: cell-based; how it was run: as §1
[1] = system: Human immunodeficiency virus 1; experiment: Antiviral activity against HIV1 LAI infected in human PBMC assessed as inhibition of viral replication; format: functional, organism-based; settings: Human immunodeficiency virus 1, LAI
Hepatitis C virus = experiment: Antiviral activity against HCV assessed as inhibition of viral replication at 10 uM; format: functional, organism-based; settings: Hepacivirus hominis
How it was run: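 HCV replicon assay with a single test concentration of 10 μM; 2′-C-Me-cytidine served as positive control.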

PBMC = experiment: Cytotoxicity against human PBMC; format: cell-based
How it was run: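 Cytotoxicity measured in uninfected, phytohemagglutinin-stimulated human PBM cells; expressed as IC50 (μM).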

Row | EC50 [1] | EC90 [1] | Compound | IC50 (Vero) | IC50 (CCRF-CEM) | inhibition (Hepatitis C virus) | IC50 (PBMC)
1 | 36.9 µM | 75.6 µM | CC(C)(C)OC(=O)N1[C@H](CO)CC(F)(F)[C@H]1n1cc(F)c(=O)[nH]c1=O | > 100 µM | > 100 µM | inactive | 30.5 µM
2 | 44.5 µM | 90.8 µM | CC(C)(C)OC(=O)N1[C@H](CO)CC(F)(F)[C@@H]1n1cc(F)c(=O)[nH]c1=O | > 100 µM | > 100 µM | inactive | 28.2 µM
3 | > 100 µM | > 100 µM | CC(C)(C)OC(=O)N1[C@H](CO)CC(F)(F)[C@@H]1n1ccc(=O)[nH]c1=O | 44.4 µM | > 100 µM | inactive | 81.4 µM
4 | > 100 µM | > 100 µM | CC(C)(C)OC(=O)N1[C@H](CO)CC(F)(F)[C@H]1n1ccc(=O)[nH]c1=O | > 100 µM | > 100 µM | inactive | > 100 µM
5 | > 100 µM | > 100 µM | CC(C)(C)OC(=O)N1C(n2cnc3c(Cl)ncnc32)C(F)(F)C[C@H]1CO (single isomer, unassigned; 26) [listing 1 of 2 here] | > 100 µM | 57.1 µM |  | > 100 µM
6 |  |  | CC(C)(C)OC(=O)N1C(n2cnc3c(Cl)ncnc32)C(F)(F)C[C@H]1CO (single isomer, unassigned; 26) [listing 2 of 2 here] |  |  | inactive | 
7 | 64.5 µM | > 100 µM | CC(C)(C)OC(=O)N1C(n2cnc3c(Cl)ncnc32)C(F)(F)C[C@H]1CO (single isomer, unassigned; 27) [listing 1 of 2 here] | > 100 µM | 38.1 µM |  | 58.1 µM
8 |  |  | CC(C)(C)OC(=O)N1C(n2cnc3c(Cl)ncnc32)C(F)(F)C[C@H]1CO (single isomer, unassigned; 27) [listing 2 of 2 here] |  |  | inactive | 
9 | > 100 µM | > 100 µM | CC(C)(C)OC(=O)N1C(n2cnc3ncnc(Cl)c32)C(F)(F)C[C@H]1CO (single isomer, unassigned; 28) [listing 1 of 2 here] | > 100 µM | > 100 µM |  | > 100 µM
10 |  |  | CC(C)(C)OC(=O)N1C(n2cnc3ncnc(Cl)c32)C(F)(F)C[C@H]1CO (single isomer, unassigned; 28) [listing 2 of 2 here] |  |  | inactive | 
11 | 92.3 µM | > 100 µM | CC(C)(C)OC(=O)N1C(n2cnc3ncnc(Cl)c32)C(F)(F)C[C@H]1CO (single isomer, unassigned; 29) [listing 1 of 2 here] | > 100 µM | 55.4 µM |  | 59.5 µM
12 |  |  | CC(C)(C)OC(=O)N1C(n2cnc3ncnc(Cl)c32)C(F)(F)C[C@H]1CO (single isomer, unassigned; 29) [listing 2 of 2 here] |  |  | inactive | 
13 | > 100 µM | > 100 µM | CC(C)(C)OC(=O)N1C(n2cnc3c(N)ncnc32)C(F)(F)C[C@H]1CO (single isomer, unassigned; 30) [listing 1 of 2 here] | > 100 µM | > 100 µM |  | > 100 µM
14 |  |  | CC(C)(C)OC(=O)N1C(n2cnc3c(N)ncnc32)C(F)(F)C[C@H]1CO (single isomer, unassigned; 30) [listing 2 of 2 here] |  |  | inactive | 
15 | > 100 µM | > 100 µM | CC(C)(C)OC(=O)N1C(n2cnc3c(N)ncnc32)C(F)(F)C[C@H]1CO (single isomer, unassigned; 31) [listing 1 of 2 here] | > 100 µM | > 100 µM |  | > 100 µM
16 |  |  | CC(C)(C)OC(=O)N1C(n2cnc3c(N)ncnc32)C(F)(F)C[C@H]1CO (single isomer, unassigned; 31) [listing 2 of 2 here] |  |  | inactive | 
17 | > 100 µM | > 100 µM | CC(C)(C)OC(=O)N1C(n2cnc3ncnc(N)c32)C(F)(F)C[C@H]1CO (single isomer, unassigned; 32) [listing 1 of 2 here] | > 100 µM | > 100 µM |  | > 100 µM
18 |  |  | CC(C)(C)OC(=O)N1C(n2cnc3ncnc(N)c32)C(F)(F)C[C@H]1CO (single isomer, unassigned; 32) [listing 2 of 2 here] |  |  | inactive | 
19 | > 100 µM | > 100 µM | CC(C)(C)OC(=O)N1C(n2cnc3ncnc(N)c32)C(F)(F)C[C@H]1CO (single isomer, unassigned; 33) [listing 1 of 2 here] | > 100 µM | > 100 µM |  | > 100 µM
20 |  |  | CC(C)(C)OC(=O)N1C(n2cnc3ncnc(N)c32)C(F)(F)C[C@H]1CO (single isomer, unassigned; 33) [listing 2 of 2 here] |  |  | inactive | 
21 |  | 0.0027 µM | Cc1cn([C@H]2C[C@H](N=[N+]=[N-])[C@@H](CO)O2)c(=O)[nH]c1=O [ZIDOVUDINE] |  |  | inactive | > 100 µM
